Bioassay records: PubChem, The Scripps Research Institute Molecular Screening Center
CHRM4 agonist – agonists of human muscarinic M4 receptor (CHRM4). P08173. CHO-K1 hM4/Gqi5, Fluo-8 calcium fluorescence; vehicle 0%, full acetylcholine response 100%. activation, % at 3 µM. actives 0.14% (n = 360,000). AID 624127;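 active means activation above the run mean over all test wells plus 3 SD, cut at about 32% in these data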;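 further: peak over basal fluorescence ratio per well then scaled between controls; 0% = DMSO wells and 100% = acetylcholine at EC100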
M4 PAM – CHRM4 positive allosteric modulation; P08173; CHO-K1 hM4/Gqi5, Fluo-8 calcium fluorescence, ACh EC20; 0% = ACh EC20, 100% = maximal ACh; activation, % at 3 µM; actives 0.4% (n = 360,000); AID 624126;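 active means activation above its plate's cutoff, the mean activation of sample wells plus 3 SD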
M5 antag – antagonists of human muscarinic M5 receptor (CHRM5) | P08912 | AID 624040 | inhibition, % at 3 µM | CHO-hM5 cells, Fluo-8 calcium fluorescence, ACh EC80 | actives 0.59% (n = 360,000);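 active means inhibition above a per-plate cutoff, the mean of that plate's test compounds plus 3 SD, cut at about 27% in these data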;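 further: 0% = acetylcholine EC80 with DMSO and 100% = DMSO without agonist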
Target sequence (P08912 whole entry, looked up): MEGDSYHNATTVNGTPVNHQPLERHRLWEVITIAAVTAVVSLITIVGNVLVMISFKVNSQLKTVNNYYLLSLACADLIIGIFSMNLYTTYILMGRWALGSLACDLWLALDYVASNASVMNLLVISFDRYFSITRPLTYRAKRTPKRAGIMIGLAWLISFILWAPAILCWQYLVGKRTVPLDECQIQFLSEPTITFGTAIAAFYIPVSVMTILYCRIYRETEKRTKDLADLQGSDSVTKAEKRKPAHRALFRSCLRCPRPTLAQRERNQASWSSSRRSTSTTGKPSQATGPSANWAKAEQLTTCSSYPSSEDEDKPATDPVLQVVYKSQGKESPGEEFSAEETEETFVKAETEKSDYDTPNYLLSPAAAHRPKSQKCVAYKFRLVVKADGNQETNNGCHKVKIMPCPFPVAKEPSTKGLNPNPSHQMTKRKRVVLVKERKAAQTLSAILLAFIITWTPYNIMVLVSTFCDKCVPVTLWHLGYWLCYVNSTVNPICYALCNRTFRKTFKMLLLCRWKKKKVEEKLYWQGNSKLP
M4 antag – blocks acetylcholine activation of human M4 receptor; P08173; CHO-hM4 cells, ACh EC80, Fluo-8 calcium fluorescence; inhibition, % at 3 µM; actives 0.73% (n = 360,000);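 active means inhibition above its plate's cutoff, the mean inhibition of sample wells plus 3 SD, cut at about 27% in these data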;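 further: 0% = acetylcholine EC80 with DMSO and 100% = DMSO without agonist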
M5 ag – agonists of human muscarinic M5 receptor (CHRM5) | P08912 | CHO-K1 hM5 cells, Fluo-8 calcium fluorescence; 0% DMSO wells, 100% maximal acetylcholine response | activation, % at 3 µM | actives 0.19% (n = 360,000) | AID 624037;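 active means activation above the run's mean over test compounds plus 3 SD, cut at about 23% in these data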;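 further: signal is peak over basal fluorescence ratio across the kinetic read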
CHRM5 PAM – positive allosteric modulators of human muscarinic M5 receptor | AID 624038 | P08912 | activation, % at 3 µM | actives 0.3% (n = 360,000) | CHO-K1 hM5, Fluo-8 calcium, ACh EC20 PAM; 0% = ACh EC20, 100% = ACh EC100;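 active means activation above the run cutoff, the mean activation of all test compounds plus 3 SD, cut at about 18% in these data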
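System: CHO-K1 hM5 cells. Reagent: acetylcholine, EC20 level. Compound dosing: single dose, 3 µM nominal final test concentration. Timing: Post-acetylcholine fluorescence recording 140 s. Detection: Fluo-8 calcium fluorescence. Read-out: % activation, ACh-normalized. Benchmarks: ACh EC20 and EC100 wells. Repeats: singlicate, one well per test compound.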
Starred values were filed as active, the others as inactive. Compounds with a hit are over-represented: about 1.8% of the library has one in this group of screens.

SMILES	CHRM4 agonist	M4 PAM	M5 antag	M4 antag	M5 ag	CHRM5 PAM
Cc1ccc(CN2C(=O)CCC2C(=O)NC2CC2)cc1 (stereo unspecified)	0	26*	-4	-8	1	13
COc1ccc(CC(NC(C)=O)C(=O)N2CCN(C(=O)N(C(C)C)C(C)C)CC2)cc1 (stereo unspecified)	2	3	-7	29*	1	12
CCn1c(SCC(=O)Nc2nccs2)nnc1C1CC1	0	25*	-3	-2	-2	4
Cc1ccccc1C(=O)O/N=C(\c1ccccc1)c1ccccn1	3	22*	-6	-4	-2	6
COc1cc(C(O)c2nc(-c3ccc(N(C)C)cc3)cs2)ccc1F (stereo unspecified)	41*	-12	5	9	8	-11
COc1ccccc1N1CCN(C(=O)C2=CC=CN3CCS(=O)(=O)N=C23)CC1	0	0	10	7	2	-5
O=C(CCc1ccccc1)N1CCN(S(=O)(=O)c2cccs2)CC1	2	-5	18	0	-1	-7
Cn1cc([N+](=O)[O-])c(C(=O)Nc2ccc(Br)cn2)n1	1	1	5	4	3	-1
CC1(C)CC(=O)c2c(O)cc(OCC(=O)Nc3ccc(S(N)(=O)=O)cc3)cc2O1	3	2	6	-6	1	-3
O=[N+]([O-])c1ccc(Nc2ccccc2)c2nonc12	21	-11	-1	-8	7	-8
CCN(CC)S(=O)(=O)c1ccc(Cl)c(NC(=O)COC(=O)c2nc3nc(C)cc(C)n3n2)c1	4	2	2	0	0	-4
Cc1cc(C(=O)COC(=O)c2cc(Cl)ccc2N)c(C)n1Cc1ccco1	1	19*	10	6	2	0
COc1ccc(CCN2C(=O)C(Oc3ccccc3C)C2c2ccc3c(c2)OCO3)cc1OC (stereo unspecified)	5	-6	11	29*	-1	-16
O=C(Nc1ccc2cccnc2c1)c1ccc(Br)cc1	-2	15*	9	-18	1	1
Cc1ccc(S(=O)(=O)NC2CC2)cc1	1	2	-2	-7	-3	3
Cc1ccc(S(=O)(=O)NCC(=O)OCC(=O)Nc2ccc3c(c2)OCCO3)cc1	3	5	7	-1	-2	-1
CC(=O)N1CCN(CCS(=O)(=O)c2ccc(Br)cc2)CC1	1	10	5	-27	-2	5
S=C1NC[C@H](Cc2cccc3ccccc23)N1CC1CCCCC1	4	10	5	-4	-1	7
COc1ccc([C@H]2C[C@H](n3cc(COC(=O)c4ccccc4)nn3)[C@@H](O)CN2C(=O)c2cccs2)cc1	4	5	-6	-13	4	1
Cc1onc(-c2ccccc2)c1C(=O)NC(=S)NNC(=O)c1ccccc1O	44*	-13	-1	2	20	-17
Cc1ccc([C@@H]2CC(=O)[C@@H]3CN(S(=O)(=O)c4ccc(C)cc4)[C@H](c4ccccc4)C[C@@H]3N2S(=O)(=O)c2ccc(Cl)cc2)cc1	1	4	-1	-5	1	2
CC(=O)c1c(C)nc2ccc([N+](=O)[O-])cc2c1-c1ccccc1	2	14*	-2	-27	-8	6
O=C(COc1ccccc1)Nc1nc2cc3c(cc2s1)OCO3	5	-1	27*	0	-3	-7
Nc1ccc(OCc2ccccc2)cc1	0	0	6	-5	1	-4
CC(C)(C)NC(=O)COc1coc(CN2CCN(C(=O)c3ccco3)CC2)cc1=O	0	0	3	-1	1	1
SMILES	CHRM4 agonist	M4 PAM	M5 antag	M4 antag	M5 ag	CHRM5 PAM
CCn1c(CNC(=O)COc2ccc(C(C)C)cc2)nnc1SCC(=O)Nc1ccccc1C(C)C	9	-13	28*	2	4	-9
COC(=O)c1cn(NC(=O)c2cc(OC)c(OC)c(OC)c2)c(=O)c2ccccc12	0	17	-10	-9	9	24*
O=C(NCCOc1ccccc1)c1ccccc1[N+](=O)[O-]	1	1	5	-12	1	6
Cc1ccc(-n2cccc2/C=C2/C(=N)N3C(=NC2=O)SN=C3S(C)(=O)=O)cc1Cl	2	16	28*	31*	2	19*
CCOC(=O)N1CCN(C(=O)c2cc3c(-c4cccc(OC)c4)nn(C)c3s2)CC1	5	-9	-1	6	2	-5
CCCCNS(=O)(=O)c1ccc(NC(=O)Cc2ccccc2[N+](=O)[O-])cc1	4	1	0	0	1	1
CC(C)NC(=O)C1(C)CN(S(C)(=O)=O)CC(=O)N1Cc1cccs1 (stereo unspecified)	2	25*	-11	-3	2	10
CCC1CCCCN1C/C=C/c1ccccc1[N+](=O)[O-] (stereo unspecified)	1	-32	55*	54*	-11	-21
O=C(CC[C@H]1O[C@@H](n2ccc(=O)[nH]c2=O)[C@H](O)[C@@H]1O)N1CCN(c2ccccn2)CC1	1	21*	-6	-16	3	7
COc1ccc(S(=O)(=O)N2CCOCC2)cc1NC(=O)CN1C(=O)NC(C)(C2CC2)C1=O (stereo unspecified)	2	7	17	2	0	-2
COCCNC(=O)C1CCCN(Cc2ccccc2)CC1 (stereo unspecified)	0	4	7	-12	-1	0
CN(C)CCC(Oc1ccccc1OCc1ccccc1)c1ccccc1 (stereo unspecified)	27	-55	28*	-1	-10	-33
CCN(CC)CCOC(=O)C1c2ccccc2Oc2ccccc21	1	-33	100*	98*	-7	-16
CC(=O)c1cccc(OCc2cc(C(=O)N(C)Cc3cnccn3)no2)c1	3	5	1	-8	1	1
CCOC(=O)N1CCC(N(CCN(C)C)C(=S)Nc2ccccc2OC)CC1	0	-14	6	-1	-7	5
CCCCOc1ccc(C(=O)NCCN2CCC(n3c(=O)[nH]c4ccccc43)CC2)cc1	13	-15	9	59*	-2	-11
O=C(O)/C=C/c1cn(Cc2ccccc2Cl)nc1-c1ccccc1	2	-3	-4	-12	0	20*
Cc1ccc(S(=O)(=O)N2C[C@H]3[C@H]4C(=O)N(Cc5ccccc5)C(=O)[C@H]4CC(=O)[C@H]3[C@@H]2c2ccccc2Cl)cc1	3	2	-3	-4	2	4
